Source: the M2OR odorant receptor database

Key:
Conditions in all cases: stereoisomer not certain
OR7D4 (Homo sapiens) = target: T1, OR7D4 (Homo sapiens) (UniProt Q8NG98)
T1 sequence (whole entry): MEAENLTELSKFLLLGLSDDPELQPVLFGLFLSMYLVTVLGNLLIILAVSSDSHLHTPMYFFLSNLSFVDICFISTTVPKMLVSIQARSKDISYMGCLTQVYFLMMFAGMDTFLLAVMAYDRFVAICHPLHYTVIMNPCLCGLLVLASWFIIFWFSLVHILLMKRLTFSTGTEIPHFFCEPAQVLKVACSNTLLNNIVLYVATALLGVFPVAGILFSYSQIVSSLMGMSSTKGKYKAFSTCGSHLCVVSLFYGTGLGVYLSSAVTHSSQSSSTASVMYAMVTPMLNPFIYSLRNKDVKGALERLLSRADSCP
Method in brief: (§1)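 Each entry records the cell line, G-protein, co-transfected protein and tags used. Methods varied with the source, often transient luciferase assays in mammalian cell lines. A receptor–molecule pair is called responsive (active) if the original authors judged its signal statistically different from baseline and non-responsive (inactive) otherwise.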

OR7D4 = system: OR7D4
Chain of OR7D4 (as listed by the source): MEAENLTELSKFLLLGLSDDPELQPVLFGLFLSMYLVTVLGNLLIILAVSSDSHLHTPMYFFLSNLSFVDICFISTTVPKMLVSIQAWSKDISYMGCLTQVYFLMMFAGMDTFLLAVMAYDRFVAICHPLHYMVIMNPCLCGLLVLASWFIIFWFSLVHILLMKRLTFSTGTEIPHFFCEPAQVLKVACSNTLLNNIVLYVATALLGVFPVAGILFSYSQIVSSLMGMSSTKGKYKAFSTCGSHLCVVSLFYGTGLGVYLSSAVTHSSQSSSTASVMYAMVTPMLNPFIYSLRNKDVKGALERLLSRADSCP
Method in brief: as §1

OR7D4 R88W = system: OR7D4 R88W
Chain of OR7D4 R88W (as listed by the source, stated change not applied): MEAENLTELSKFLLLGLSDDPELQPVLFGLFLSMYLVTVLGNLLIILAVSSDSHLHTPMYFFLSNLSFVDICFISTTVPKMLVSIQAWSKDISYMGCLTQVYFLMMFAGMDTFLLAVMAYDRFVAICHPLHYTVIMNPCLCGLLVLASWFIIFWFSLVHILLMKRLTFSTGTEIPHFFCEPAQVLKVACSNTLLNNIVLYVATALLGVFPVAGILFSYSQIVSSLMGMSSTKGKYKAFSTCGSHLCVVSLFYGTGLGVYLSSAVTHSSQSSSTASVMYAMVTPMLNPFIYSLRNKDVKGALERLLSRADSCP
Method in brief: as §1

OR7E24 (Homo sapiens) = OR7E24 (Homo sapiens) (UniProt Q6IFN5)
Chain of OR7E24 (Homo sapiens) (Q6IFN5 whole entry): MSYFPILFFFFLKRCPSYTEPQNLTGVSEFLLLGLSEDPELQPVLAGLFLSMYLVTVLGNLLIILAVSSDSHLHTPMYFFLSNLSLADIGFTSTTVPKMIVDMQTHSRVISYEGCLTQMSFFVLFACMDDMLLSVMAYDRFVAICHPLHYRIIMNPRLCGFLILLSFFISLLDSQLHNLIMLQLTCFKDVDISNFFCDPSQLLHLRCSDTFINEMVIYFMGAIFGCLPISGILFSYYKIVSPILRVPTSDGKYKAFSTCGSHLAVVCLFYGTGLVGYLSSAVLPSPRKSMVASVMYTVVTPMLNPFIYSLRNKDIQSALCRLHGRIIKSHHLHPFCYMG
Method in brief: as §1

OR7G1 (Homo sapiens) = OR7G1 (Homo sapiens) (UniProt Q8NGA0)
Chain of OR7G1 (Homo sapiens) (Q8NGA0 whole entry): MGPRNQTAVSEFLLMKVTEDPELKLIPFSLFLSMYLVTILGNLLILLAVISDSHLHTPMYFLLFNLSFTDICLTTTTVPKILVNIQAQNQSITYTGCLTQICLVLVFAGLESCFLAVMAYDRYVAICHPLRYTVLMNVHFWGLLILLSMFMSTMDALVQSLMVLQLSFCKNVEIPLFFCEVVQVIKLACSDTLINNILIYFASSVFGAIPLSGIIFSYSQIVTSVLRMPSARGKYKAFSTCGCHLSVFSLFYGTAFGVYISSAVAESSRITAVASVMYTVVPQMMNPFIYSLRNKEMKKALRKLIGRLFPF
Method in brief: as §1

OR7G2 = system: OR7G2
Chain of OR7G2 (as listed by the source): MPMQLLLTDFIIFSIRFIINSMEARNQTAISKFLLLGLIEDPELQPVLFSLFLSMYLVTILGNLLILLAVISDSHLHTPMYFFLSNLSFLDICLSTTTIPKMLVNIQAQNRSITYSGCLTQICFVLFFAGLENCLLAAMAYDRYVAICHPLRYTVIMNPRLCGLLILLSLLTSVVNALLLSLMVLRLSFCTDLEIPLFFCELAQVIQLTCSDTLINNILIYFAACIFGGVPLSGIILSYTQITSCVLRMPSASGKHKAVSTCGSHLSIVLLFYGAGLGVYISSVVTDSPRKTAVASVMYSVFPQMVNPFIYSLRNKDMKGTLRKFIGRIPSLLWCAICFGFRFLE
Method in brief: as §1

OR7G3 (Homo sapiens) = OR7G3 (Homo sapiens) (UniProt Q8NG95)
Chain of OR7G3 (Homo sapiens) (Q8NG95 whole entry): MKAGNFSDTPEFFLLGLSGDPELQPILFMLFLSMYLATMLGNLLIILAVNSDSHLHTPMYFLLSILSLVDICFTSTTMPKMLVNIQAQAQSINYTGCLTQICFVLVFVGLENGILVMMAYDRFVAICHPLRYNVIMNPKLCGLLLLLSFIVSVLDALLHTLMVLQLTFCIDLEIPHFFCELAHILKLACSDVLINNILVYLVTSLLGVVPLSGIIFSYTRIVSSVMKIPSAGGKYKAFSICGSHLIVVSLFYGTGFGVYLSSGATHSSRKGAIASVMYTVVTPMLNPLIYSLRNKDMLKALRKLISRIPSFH
Method in brief: as §1

OR7G3 M29V = system: OR7G3 M29V
Chain of OR7G3 M29V (as listed by the source, stated change not applied): as the sequence (Q8NG95 whole entry) above, with M29V counted along it
Method in brief: as §1

OR8A1 (Homo sapiens) = OR8A1 (Homo sapiens) (UniProt Q8NGG7)
Chain of OR8A1 (Homo sapiens) (Q8NGG7 whole entry): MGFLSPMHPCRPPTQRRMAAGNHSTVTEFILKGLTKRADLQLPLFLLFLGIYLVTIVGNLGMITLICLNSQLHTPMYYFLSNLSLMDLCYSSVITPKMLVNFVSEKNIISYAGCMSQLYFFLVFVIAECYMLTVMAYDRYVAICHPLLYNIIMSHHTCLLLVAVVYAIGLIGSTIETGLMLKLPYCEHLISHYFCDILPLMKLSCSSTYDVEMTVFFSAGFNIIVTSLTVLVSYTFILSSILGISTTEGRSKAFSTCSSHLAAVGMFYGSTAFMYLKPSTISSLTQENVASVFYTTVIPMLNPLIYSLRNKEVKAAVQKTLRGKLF
Method in brief: as §1

OR8B12 (Homo sapiens) = OR8B12 (Homo sapiens) (UniProt Q8NGG6)
Chain of OR8B12 (Homo sapiens) (Q8NGG6 whole entry): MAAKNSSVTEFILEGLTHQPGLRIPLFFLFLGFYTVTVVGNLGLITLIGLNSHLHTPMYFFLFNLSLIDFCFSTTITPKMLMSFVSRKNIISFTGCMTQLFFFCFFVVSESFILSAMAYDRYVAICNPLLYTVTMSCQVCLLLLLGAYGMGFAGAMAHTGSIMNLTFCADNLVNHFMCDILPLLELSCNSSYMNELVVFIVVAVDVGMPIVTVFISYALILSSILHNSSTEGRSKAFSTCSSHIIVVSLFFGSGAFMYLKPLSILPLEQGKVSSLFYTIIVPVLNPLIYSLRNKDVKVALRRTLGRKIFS
Method in brief: as §1

OR8B2 (Homo sapiens) = OR8B2 (Homo sapiens) (UniProt Q96RD0)
Chain of OR8B2 (Homo sapiens) (Q96RD0 whole entry): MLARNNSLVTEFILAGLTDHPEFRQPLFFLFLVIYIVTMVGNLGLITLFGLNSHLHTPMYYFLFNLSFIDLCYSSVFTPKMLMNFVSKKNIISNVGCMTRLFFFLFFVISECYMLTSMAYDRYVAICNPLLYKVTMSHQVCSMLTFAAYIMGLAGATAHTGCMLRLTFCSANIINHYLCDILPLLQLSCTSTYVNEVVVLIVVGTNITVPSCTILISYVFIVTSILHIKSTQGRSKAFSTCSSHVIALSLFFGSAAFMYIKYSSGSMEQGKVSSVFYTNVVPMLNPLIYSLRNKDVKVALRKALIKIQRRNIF
Method in brief: as §1

OR8B2 L164F = system: OR8B2 L164F
Chain of OR8B2 L164F (as listed by the source, stated change not applied): as the sequence (Q96RD0 whole entry) above, with L164F counted along it
Method in brief: as §1

OR8B2 S273F = system: OR8B2 S273F
Chain of OR8B2 S273F (as listed by the source, stated change not applied): as the sequence (Q96RD0 whole entry) above, with S273F counted along it
Method in brief: as §1

OR8B3 (Homo sapiens) = OR8B3 (Homo sapiens) (UniProt Q8NGG8)
Chain of OR8B3 (Homo sapiens) (Q8NGG8 whole entry): as the sequence (Q96RD0 whole entry) above, with R24Q, I34V, T47I, N94Y, R100Q, T205I, T208M counted along it
Method in brief: as §1

OR8B3 H20R Q24R M114I = system: OR8B3 H20R Q24R M114I
Method in brief: as §1

OR8B3 H20R Q24R Y113H = system: OR8B3 H20R Q24R Y113H
Method in brief: as §1

OR8B3 H20R Q24R = system: OR8B3 H20R Q24R
Method in brief: as §1

OR8B4 (Homo sapiens) = OR8B4 (Homo sapiens) (UniProt Q96RC9)
Chain of OR8B4 (Homo sapiens) (Q96RC9 whole entry): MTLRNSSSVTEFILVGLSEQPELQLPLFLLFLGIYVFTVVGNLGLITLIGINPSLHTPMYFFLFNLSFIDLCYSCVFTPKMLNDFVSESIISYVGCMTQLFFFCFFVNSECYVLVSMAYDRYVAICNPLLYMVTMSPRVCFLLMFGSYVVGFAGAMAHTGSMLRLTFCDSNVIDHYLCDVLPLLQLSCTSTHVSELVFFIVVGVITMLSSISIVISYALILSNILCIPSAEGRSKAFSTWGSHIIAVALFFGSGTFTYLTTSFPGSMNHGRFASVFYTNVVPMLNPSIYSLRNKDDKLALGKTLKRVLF
Method in brief: as §1

OR8B4 = system: OR8B4
Chain of OR8B4 (as listed by the source): as the sequence (Q96RC9 whole entry) above, with E22G counted along it
Method in brief: as §1

OR7G2 (Homo sapiens) = OR7G2 (Homo sapiens) (UniProt Q8NG99)
Chain of OR7G2 (Homo sapiens) (Q8NG99 whole entry): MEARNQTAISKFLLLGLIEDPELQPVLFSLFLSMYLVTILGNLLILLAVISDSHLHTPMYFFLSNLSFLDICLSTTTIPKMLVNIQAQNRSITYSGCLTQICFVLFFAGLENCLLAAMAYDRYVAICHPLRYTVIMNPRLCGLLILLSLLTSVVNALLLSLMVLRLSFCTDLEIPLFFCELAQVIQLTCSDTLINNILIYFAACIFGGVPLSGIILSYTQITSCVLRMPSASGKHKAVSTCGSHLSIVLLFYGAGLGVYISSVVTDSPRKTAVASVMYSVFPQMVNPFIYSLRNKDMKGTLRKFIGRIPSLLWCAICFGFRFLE
Method in brief: as §1

Measured: odorant receptor agonist call

C=C(C)C1CCC2(C)OOC(C1)O2 (stereo unspecified)
inactive: OR7D4 (Homo sapiens) | OR7D4

C=CCOC(=O)Cc1ccccc1
not listed: OR7G2 (Homo sapiens)
inactive: all other assays above

Cc1c([N+](=O)[O-])c(C)c([N+](=O)[O-])c(C(C)(C)C)c1[N+](=O)[O-]
inactive: OR7D4 (Homo sapiens) | OR7E24 (Homo sapiens) | OR7G1 (Homo sapiens) | OR7G2 (Homo sapiens) | OR7G3 (Homo sapiens) | OR8A1 (Homo sapiens) | OR8B12 (Homo sapiens) | OR8B2 (Homo sapiens) | OR8B3 (Homo sapiens) | OR8B4 (Homo sapiens)
